Structures are written as SMILES. Values after ≈ are worked out from the molar mass of the structure shown. Where only a bound is given, the exact number is not on record here.

One series is described as follows: Lipophilicity, logP of the compound. It is filed as physicochemical. As to conditions: octanol/water.
`O=C(NCCc1c[nH]c2ccccc12)c1ccc2[nH]cc(C(=O)c3ccccc3)c2c1`: the logP came out at 2.8.
Same read-out and setting: to `NC(=O)C1CCN(C(=O)c2c[nH]c3ccccc23)CC1` belongs -0.2; to `O=C(NCCO)c1ccc2[nH]cc(C(=O)c3ccccc3)c2c1`, 0.6.
The same measure, in the same setting: to `Cn1c(NC(=O)Cn2ccccc2=O)cc2ccccc21` belongs 1.1; to `COC(=O)c1ccc2[nH]cc(C(=O)c3ccccc3)c2c1`, 2.5.
On the same count and under the same terms, under `CN(C)C(=O)Cc1ccc2cc[nH]c2c1` stands 1; under `NC(=O)C1CCN(C(=O)c2cccc3ccccc23)CC1`, 0.8; under `COC(=O)c1ccc2c(C(=O)c3ccccc3)c[nH]c2c1`, 2.7.
In the case of `COC(=O)c1ccc2c(C(=O)Nc3ccccc3)cn(C)c2c1`, the logP stood at 2.9.

Staying with this series, now noted: octanol/water; read-out: logP.
As to `Cn1cc(C(=O)c2ccccc2)c2cc(C(=O)NCCc3cnc[nH]3)ccc21`, the logP was 1.5.
On to `COC(=O)c1ccc2ccc(C(=O)Nc3ccccc3)c-2cc1`, for which the logP amounted to 3.8.
For the molecule `O=C(NCCc1cnc[nH]1)C1=CC2C(C(=O)c3ccccc3)=CN=C2C=C1` (centres undefined), the logP was 0.8.
Same read-out and setting: under `CN1CCN(C(=O)c2ccc3[nH]cc(C(=O)c4ccccc4)c3c2)CC1` stands 1.3.

A further series in a line: Metabolic stability in human liver microsomes assessed as hepatic blood flow at 1 uM preincubated with compound followed by NADPH addition by LC-MS/MS analysis. The following applies: read-out: QH. It is filed as ADME, Microsome. On the technique in general: Microsomes from liver hold many membrane-bound enzymes, among them those of drug oxidation.
For the molecule `O=C(NCCc1c[nH]c2ccccc12)c1ccc2[nH]cc(C(=O)c3ccccc3)c2c1`, the hepatic extraction ratio at 1 µM stood at 0.84.
On the same count and under the same terms, to `NC(=O)C1CCN(C(=O)c2c[nH]c3ccccc23)CC1` belongs less than 0.23; to `Cn1cc(C(=O)c2ccccc2)c2cc(C(=O)NCCc3cnc[nH]3)ccc21`, 0.23.
As for `O=C(NCCc1cnc[nH]1)C1=CC2C(C(=O)c3ccccc3)=CN=C2C=C1` (centres undefined), the hepatic extraction ratio at 1 µM was less than 0.23.
The same measure, in the same setting: to `O=C(NCCO)c1ccc2[nH]cc(C(=O)c3ccccc3)c2c1` belongs 0.53; to `CN1CCN(C(=O)c2ccc3[nH]cc(C(=O)c4ccccc4)c3c2)CC1`, less than 0.23.
The same measure, in the same setting: under `Cn1c(NC(=O)Cn2ccccc2=O)cc2ccccc21` stands less than 0.23.
As to `CN(C)C(=O)Cc1ccc2cc[nH]c2c1`, the hepatic extraction ratio at 1 µM is less than 0.23.
Same read-out and setting: under `NC(=O)C1CCN(C(=O)c2cccc3ccccc23)CC1` stands less than 0.23.

The nature of another series: Octanol-water partition coefficient, logD of the compound at pH 11 by HPLC analysis. It is filed as physicochemical.
Conditions: not given
Consider `O=C(NCCO)c1ccc2[nH]cc(C(=O)c3ccccc3)c2c1`, for which the logD amounted to 1.3.
The same measure, in the same setting: to `Cn1c(NC(=O)Cn2ccccc2=O)cc2ccccc21` belongs 1.5; to `COC(=O)c1ccc2c(C(=O)Nc3ccccc3)cn(C)c2c1`, 3.4.

Staying with this series, now noted: read-out: logD.
With `O=C(NCCc1c[nH]c2ccccc12)c1ccc2[nH]cc(C(=O)c3ccccc3)c2c1`, the logD was 2.8.
Same read-out and setting: under `NC(=O)C1CCN(C(=O)c2c[nH]c3ccccc23)CC1` stands -0.2; under `Cn1cc(C(=O)c2ccccc2)c2cc(C(=O)NCCc3cnc[nH]3)ccc21`, 1.5.
Still for that read-out and setting: to `COC(=O)c1ccc2ccc(C(=O)Nc3ccccc3)c-2cc1` belongs 4.
In the case of `O=C(NCCc1cnc[nH]1)C1=CC2C(C(=O)c3ccccc3)=CN=C2C=C1` (centres undefined), the logD was determined as 0.8.
On to `CN1CCN(C(=O)c2ccc3[nH]cc(C(=O)c4ccccc4)c3c2)CC1`, for which the logD was determined as 1.3.
The same measure, in the same setting: to `COC(=O)c1ccc2[nH]cc(C(=O)c3ccccc3)c2c1` belongs 2.5.
As to `CN(C)C(=O)Cc1ccc2cc[nH]c2c1`, the logD came out at 1.
On the same count and under the same terms, under `NC(=O)C1CCN(C(=O)c2cccc3ccccc23)CC1` stands 0.8.
On the same count and under the same terms, under `COC(=O)c1ccc2c(C(=O)c3ccccc3)c[nH]c2c1` stands 2.7.

Another series is described as follows: Aqueous solubility of the compound at pH 2.2 incubated for 24 hrs under shaking condition by LC-UV analysis. It is filed as physicochemical. The following applies: aqueous medium. Put shortly:
(§1)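 The highest concentration tested was 250 μM, so results are capped at that level. Values are reported in µg/ml.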
`O=C(NCCc1c[nH]c2ccccc12)c1ccc2[nH]cc(C(=O)c3ccccc3)c2c1` gave a thermodynamic solubility at 24 h of less than 1 µg/mL.
Consider `Cn1cc(C(=O)c2ccccc2)c2cc(C(=O)NCCc3cnc[nH]3)ccc21`, for which the solubility (thermodynamic) at 24 h worked out at 84 µg/mL (≈ 226 µM).
The same measure, in the same setting: to `COC(=O)c1ccc2ccc(C(=O)Nc3ccccc3)c-2cc1` belongs less than 1 µg/mL.
On the same count and under the same terms, under `O=C(NCCc1cnc[nH]1)C1=CC2C(C(=O)c3ccccc3)=CN=C2C=C1` (centres undefined) stands greater than 81 µg/mL; under `O=C(NCCO)c1ccc2[nH]cc(C(=O)c3ccccc3)c2c1`, 39 µg/mL (≈ 126 µM).
Still for that read-out and setting: to `CN1CCN(C(=O)c2ccc3[nH]cc(C(=O)c4ccccc4)c3c2)CC1` belongs greater than 74 µg/mL; to `COC(=O)c1ccc2[nH]cc(C(=O)c3ccccc3)c2c1`, less than 1 µg/mL; to `CN(C)C(=O)Cc1ccc2cc[nH]c2c1`, greater than 51 µg/mL.
`NC(=O)C1CCN(C(=O)c2cccc3ccccc23)CC1`: the solubility (thermodynamic) at 24 h is greater than 70 µg/mL.
With `COC(=O)c1ccc2c(C(=O)c3ccccc3)c[nH]c2c1`, the thermodynamic solubility at 24 h was less than 1 µg/mL.
On the same count and under the same terms, under `COC(=O)c1ccc2c(C(=O)Nc3ccccc3)cn(C)c2c1` stands less than 1 µg/mL.

Another series in a line: Aqueous solubility of the compound at pH 6.8 incubated for 24 hrs under shaking condition by LC-UV analysis. It is filed as physicochemical. The following applies: aqueous medium. In a few lines:
as §1
With `O=C(NCCc1c[nH]c2ccccc12)c1ccc2[nH]cc(C(=O)c3ccccc3)c2c1`, the solubility (thermodynamic) at 24 h worked out at 1 µg/mL (≈ 2.45 µM).
Regarding `Cn1cc(C(=O)c2ccccc2)c2cc(C(=O)NCCc3cnc[nH]3)ccc21`, the solubility (thermodynamic) at 24 h was determined as 72 µg/mL (≈ 193 µM).
`COC(=O)c1ccc2ccc(C(=O)Nc3ccccc3)c-2cc1` yielded a solubility (thermodynamic) at 24 h of less than 1 µg/mL.
Still for that read-out and setting: under `O=C(NCCc1cnc[nH]1)C1=CC2C(C(=O)c3ccccc3)=CN=C2C=C1` (centres undefined) stands 66 µg/mL (≈ 184 µM).
Still for that read-out and setting: to `O=C(NCCO)c1ccc2[nH]cc(C(=O)c3ccccc3)c2c1` belongs 15 µg/mL (≈ 48.6 µM); to `CN1CCN(C(=O)c2ccc3[nH]cc(C(=O)c4ccccc4)c3c2)CC1`, 69 µg/mL (≈ 199 µM); to `Cn1c(NC(=O)Cn2ccccc2=O)cc2ccccc21`, 3 µg/mL (≈ 10.7 µM).
Still for that read-out and setting: to `COC(=O)c1ccc2[nH]cc(C(=O)c3ccccc3)c2c1` belongs less than 1 µg/mL.
`CN(C)C(=O)Cc1ccc2cc[nH]c2c1` returned a thermodynamic solubility at 24 h greater than 51 µg/mL.
The same measure, in the same setting: under `NC(=O)C1CCN(C(=O)c2cccc3ccccc23)CC1` stands greater than 71 µg/mL.
`COC(=O)c1ccc2c(C(=O)c3ccccc3)c[nH]c2c1` returned a thermodynamic solubility at 24 h of less than 1 µg/mL.
As for `COC(=O)c1ccc2c(C(=O)Nc3ccccc3)cn(C)c2c1`, the solubility (thermodynamic) at 24 h is less than 1 µg/mL.

The nature of another series: Aqueous solubility of the compound at pH 4.5 incubated for 24 hrs under shaking condition by LC-UV analysis. It is filed as physicochemical. The following applies: aqueous medium. In a few lines:
as §1
As for `O=C(NCCc1c[nH]c2ccccc12)c1ccc2[nH]cc(C(=O)c3ccccc3)c2c1`, the solubility (thermodynamic) at 24 h was less than 1 µg/mL.
Still for that read-out and setting: to `Cn1cc(C(=O)c2ccccc2)c2cc(C(=O)NCCc3cnc[nH]3)ccc21` belongs 107 µg/mL (≈ 287 µM); to `COC(=O)c1ccc2ccc(C(=O)Nc3ccccc3)c-2cc1`, less than 1 µg/mL.
In turn, `O=C(NCCc1cnc[nH]1)C1=CC2C(C(=O)c3ccccc3)=CN=C2C=C1` (centres undefined) returned a thermodynamic solubility at 24 h of 78 µg/mL (≈ 218 µM).
On the same count and under the same terms, to `O=C(NCCO)c1ccc2[nH]cc(C(=O)c3ccccc3)c2c1` belongs 18 µg/mL (≈ 58.4 µM); to `COC(=O)c1ccc2[nH]cc(C(=O)c3ccccc3)c2c1`, less than 1 µg/mL.
Still for that read-out and setting: to `CN(C)C(=O)Cc1ccc2cc[nH]c2c1` belongs greater than 51 µg/mL; to `NC(=O)C1CCN(C(=O)c2cccc3ccccc23)CC1`, greater than 71 µg/mL; to `COC(=O)c1ccc2c(C(=O)c3ccccc3)c[nH]c2c1`, less than 1 µg/mL.
Still for that read-out and setting: to `COC(=O)c1ccc2c(C(=O)Nc3ccccc3)cn(C)c2c1` belongs less than 1 µg/mL.

Another series in a line: Permeability of the compound at pH 7.4 by PAMPA assay. It is filed as ADME. The following applies: read-out: permeability. In general terms: In PAMPA a lipid-coated filter parts donor from acceptor wells.
In the case of `O=C(NCCc1c[nH]c2ccccc12)c1ccc2[nH]cc(C(=O)c3ccccc3)c2c1`, the Papp was less than 0.01 ×10⁻⁶ cm/s.
For the molecule `NC(=O)C1CCN(C(=O)c2c[nH]c3ccccc23)CC1`, the Papp was less than 0.01 ×10⁻⁶ cm/s.
The same measure, in the same setting: under `Cn1cc(C(=O)c2ccccc2)c2cc(C(=O)NCCc3cnc[nH]3)ccc21` stands 0.1 ×10⁻⁶ cm/s; under `COC(=O)c1ccc2ccc(C(=O)Nc3ccccc3)c-2cc1`, 0.4 ×10⁻⁶ cm/s; under `O=C(NCCc1cnc[nH]1)C1=CC2C(C(=O)c3ccccc3)=CN=C2C=C1` (centres undefined), less than 0.01 ×10⁻⁶ cm/s.
Same read-out and setting: under `O=C(NCCO)c1ccc2[nH]cc(C(=O)c3ccccc3)c2c1` stands 0.01 ×10⁻⁶ cm/s.
On the same count and under the same terms, under `CN1CCN(C(=O)c2ccc3[nH]cc(C(=O)c4ccccc4)c3c2)CC1` stands 0.2 ×10⁻⁶ cm/s; under `Cn1c(NC(=O)Cn2ccccc2=O)cc2ccccc21`, 3.3 ×10⁻⁶ cm/s; under `COC(=O)c1ccc2[nH]cc(C(=O)c3ccccc3)c2c1`, 2.8 ×10⁻⁶ cm/s.
For `CN(C)C(=O)Cc1ccc2cc[nH]c2c1`, the Papp was 1.3 ×10⁻⁶ cm/s.
On the same count and under the same terms, to `NC(=O)C1CCN(C(=O)c2cccc3ccccc23)CC1` belongs 0.2 ×10⁻⁶ cm/s.
Take `COC(=O)c1ccc2c(C(=O)c3ccccc3)c[nH]c2c1`: the Papp worked out at 1.5 ×10⁻⁶ cm/s.
The same measure, in the same setting: to `COC(=O)c1ccc2c(C(=O)Nc3ccccc3)cn(C)c2c1` belongs 2.2 ×10⁻⁶ cm/s.

The next series can be described thus: Octanol-water partition coefficient, logD of the compound at pH 2 by HPLC analysis. It is filed as physicochemical.
Conditions: not given
`O=C(NCCc1c[nH]c2ccccc12)c1ccc2[nH]cc(C(=O)c3ccccc3)c2c1` displayed a logD of 3.3.
On the same count and under the same terms, under `NC(=O)C1CCN(C(=O)c2c[nH]c3ccccc23)CC1` stands 0.3.
Same read-out and setting: to `O=C(NCCO)c1ccc2[nH]cc(C(=O)c3ccccc3)c2c1` belongs 1.3; to `Cn1c(NC(=O)Cn2ccccc2=O)cc2ccccc21`, 1.5.
On the same count and under the same terms, under `COC(=O)c1ccc2[nH]cc(C(=O)c3ccccc3)c2c1` stands 2.9; under `CN(C)C(=O)Cc1ccc2cc[nH]c2c1`, 1.4.
Take `NC(=O)C1CCN(C(=O)c2cccc3ccccc23)CC1`: the logD was determined as 1.3.
Same read-out and setting: to `COC(=O)c1ccc2c(C(=O)c3ccccc3)c[nH]c2c1` belongs 3.1.
On the same count and under the same terms, to `COC(=O)c1ccc2c(C(=O)Nc3ccccc3)cn(C)c2c1` belongs 3.4.

The same series, now with this note: read-out: logD.
As to `Cn1cc(C(=O)c2ccccc2)c2cc(C(=O)NCCc3cnc[nH]3)ccc21`, the logD is 0.9.
The same measure, in the same setting: under `COC(=O)c1ccc2ccc(C(=O)Nc3ccccc3)c-2cc1` stands 4.
Same read-out and setting: to `O=C(NCCc1cnc[nH]1)C1=CC2C(C(=O)c3ccccc3)=CN=C2C=C1` (centres undefined) belongs 0.7; to `CN1CCN(C(=O)c2ccc3[nH]cc(C(=O)c4ccccc4)c3c2)CC1`, 0.5.

A word on the logP: it is a log measure of how a compound divides between an organic and an aqueous phase. By logD is commonly meant the decadic logarithm of the distribution of all forms, ionised or not, between an organic phase and buffer at a given pH. By solubility (thermodynamic) is commonly meant solubility found after equilibrating the solid with the medium.

The record behind these values is ChEMBL document CHEMBL5120825, “The azulene scaffold from a medicinal chemist's perspective: Physicochemical and in vitro parameters relevant for drug discovery” (Eur J Med Chem, 2022).
